The test system of one assay is MRC5. In words: In vitro inhibitory activity on MRC5 fibroblast tissue cultures inoculated with virulent RH strain of Toxoplasma gondii. Particulars: Homo sapiens. Type of assay: functional, cell-based. The essentials:
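Confluent MRC5 fibroblast monolayers inoculated with 2000 fresh RH tachyzoites; compounds added at various concentrations after 4 h, then 72 h further incubation. Eight uninfected and eight drug-free control wells per plate. Cold-methanol-fixed cultures assayed by ELISA with peroxidase-labelled anti-SAG-1 monoclonal antibody, read at 405 nm against uninfected blank. IC50 from linear regression of OD versus log concentration.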

The subject of the next assay is Plasmodium falciparum. Description: In vitro inhibitory activity against chloroquine-resistant Plasmodium falciparum NF54-R in blood. Type of assay: functional, organism-based.
Another assay has as its system Plasmodium yoelii yoelii. In words: In vitro inhibitory activity against hepatic stages of Plasmodium yoelii yoelii 265 BY. Type of assay: functional, organism-based.

The values below come from ChEMBL document CHEMBL1148256, “Synthesis of new fluoroquinolones and evaluation of their in vitro activity on Toxoplasma gondii and Plasmodium spp” (Bioorg Med Chem Lett, 2004).

For the molecule `COc1c(N2CCNC(C)C2)c(F)cc2c(=O)c(C(=O)O)cn(C3CC3)c12` (stereo not drawn) [GATIFLOXACIN], the IC50 (commonly the concentration needed to halve the response being measured) in the assay with MRC5 is 12.7 µM; in the assay on Plasmodium falciparum it was 29 µM.

For `COc1c(N2C[C@@H]3CCCN[C@@H]3C2)c(F)cc2c(=O)c(C(=O)O)cn(C3CC3)c12` [MOXIFLOXACIN], the IC50 with MRC5 was 10.9 µM; with Plasmodium falciparum, 45 µM.

In the case of `N[C@@H]1[C@H]2CN(c3nc4c(cc3F)c(=O)c(C(=O)O)cn4C3CC3)C[C@@H]12` [TROVAFLOXACIN4], the 50% inhibitory concentration (IC50) in the assay with MRC5 was found to be 1.68 µM.

Consider `N[C@@H]1[C@H]2CN(c3nc4c(cc3F)c(=O)c(C(=O)O)cn4-c3ccc(F)cc3F)C[C@@H]12` [TROVAFLOXACIN], for which the half-maximal inhibitory concentration (IC50) in the assay with MRC5 amounted to 0.96 µM; in the assay with Plasmodium falciparum, 22 µM; in the assay on Plasmodium yoelii yoelii, 74 µM.
